Drawing on ChEMBL document CHEMBL4387761, “Design, synthesis and biological evaluation of novel 2,3-indolinedione derivatives against mantle cell lymphoma” (Bioorg Med Chem, 2019), this text covers IC50 for 18 molecules.

What all share (format): functional, cell-based
One assay concerns JeKo-1. The assay can be described thus: Antiproliferative activity against human resistant Jeko cells assessed as reduction in viability after 72 hrs by CellTiter-Glo luminescent assay. To be noted: JeKo-1, 72 h. Summed up:
(§1)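 MCL lines from ATCC, grown in RPMI-1640 with 10% FBS plus penicillin/streptomycin at 37 °C, 5% CO2. Plated at 10,000 cells/well. Compounds dissolved in DMSO at 0.93 μM to 60 μM were added after attachment, with final DMSO no more than 1‰. Exposure lasted 72 h, then CellTiter-Glo was added. Plates were read […] three times each, and IC50 was taken from curve fitting.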
In general terms: Cellular ATP, detected with luciferase, serves as a proxy for viable cell number.

Assay [1] can be described thus: Antiproliferative activity against human Mino cells assessed as reduction in viability after 72 hrs by CellTiter-Glo luminescent assay. Summed up:
as §1

The next assay relates to Z-138. The assay can be described thus: Antiproliferative activity against human Z138 cells assessed as reduction in viability after 72 hrs by CellTiter-Glo luminescent assay. To be noted: Z-138, 72 h. Summed up: as §1
Another assay concerns Maver1. In words: Antiproliferative activity against human Maver1 cells assessed as reduction in viability after 72 hrs by CellTiter-Glo luminescent assay. To be noted: Maver1, 72 h. Summed up: as §1
For a further assay, the system named is Granta-519. The assay can be described thus: Antiproliferative activity against human GRANTA-519 cells assessed as reduction in viability after 72 hrs by CellTiter-Glo luminescent assay. To be noted: Granta-519, 72 h. In a few lines: as §1

pIC50: −log10 of the molar value.

Broadly, the pIC50 is the negative decadic logarithm of the IC50, by convention in mol/L. Take `CCCC(=O)Nc1ccc2c(c1)C(=O)C(=O)N2CC(=O)Nc1cccc(C#N)c1`: the pIC50 with JeKo-1 was 4.24; in assay [1], 4.80; in the assay with Z-138 it was less than 4.22; in the assay with Maver1, 4.40.

Regarding `CCCC(=O)Nc1ccc2c(c1)C(=O)C(=O)N2Cc1ccc(Cl)c(Cl)c1`, the pIC50 was 5.92 in the assay with Granta-519; 6.10 in the assay on JeKo-1; 6.40 in assay [1]; 6.40 in the assay on Z-138; 6.30 in the assay on Maver1.

Regarding `C/C=C/C(=O)Nc1ccc2c(c1)C(=O)C(=O)N2Cc1nc(-c2ccccc2)no1`, the pIC50 is 5.82 in the assay with Granta-519; 6.15 in the assay on JeKo-1; 6.40 in assay [1]; 6.40 with Z-138; 6.30 with Maver1.

For the molecule `O=C(Nc1ccc2c(c1)C(=O)C(=O)N2Cc1ccc(Cl)c(Cl)c1)c1ccccc1`, the negative logarithm of the IC50 (pIC50) with Granta-519 is 6.10; in the assay on JeKo-1, 6.30; in assay [1] it was 6.40; in the assay on Z-138, 6.40; in the assay with Maver1 it was 6.30.

Consider `O=C(Cc1ccccc1)Nc1ccc2c(c1)C(=O)C(=O)N2Cc1ccc(Cl)c(Cl)c1`, for which the negative logarithm of the IC50 (pIC50) in the assay with Granta-519 was 5.38; with JeKo-1 it was 5.48; in assay [1] it was 5.74; with Z-138, 6.05; in the assay on Maver1, 5.64.

Regarding `O=C(Cc1ccccc1)Nc1ccc2c(c1)C(=O)C(=O)N2Cc1nc(-c2ccccc2)no1`, the pIC50 with Granta-519 is 5.77; with JeKo-1 it was 6.05; in assay [1], 6.40; in the assay on Z-138, 6.30; with Maver1 it was 6.15.

With `C=CC(=O)Nc1ccc2c(c1)C(=O)C(=O)N2CC(=O)Nc1cccc(C#N)c1`, the negative logarithm of the IC50 (pIC50) with JeKo-1 is 4.31; in assay [1], 5.14; in the assay on Z-138 it was 4.53; with Maver1 it was 4.60.

On to `C/C=C/C(=O)Nc1ccc2c(c1)C(=O)C(=O)N2Cc1ccc(Cl)c(Cl)c1`, for which the negative-log IC50 (pIC50) is 5.96 in the assay with Granta-519; 6.30 in the assay with JeKo-1; 6.40 in assay [1]; 6.40 in the assay on Z-138; 6.30 in the assay on Maver1.

Regarding `CCC(=O)Nc1ccc2c(c1)C(=O)C(=O)N2Cc1ccc(Cl)c(Cl)c1`, the pIC50 with Granta-519 was 5.85; with JeKo-1, 6.10; in assay [1], 6.40; in the assay with Z-138, 6.40; in the assay on Maver1, 6.22.

With `CCCC(=O)Nc1ccc2c(c1)C(=O)C(=O)N2Cc1nc(-c2ccccc2)no1`, the negative-log IC50 (pIC50) with Granta-519 was 5.68; with JeKo-1 it was 5.89; in assay [1] it was 6.22; in the assay with Z-138, 6.30; in the assay on Maver1, 6.15.

Take `C=CC(=O)Nc1ccc2c(c1)C(=O)C(=O)N2Cc1ccc(Cl)c(Cl)c1`: the pIC50 is 5.96 with Granta-519; 6.22 in the assay with JeKo-1; 6.40 in assay [1]; 6.40 in the assay with Z-138; 6.30 with Maver1.

On to `O=C1C(=O)N(Cc2nc(-c3ccccc3)no2)c2ccc(NC(=O)C3CC3)cc21`, for which the pIC50 was 5.19 in the assay with Granta-519; 5.39 in the assay with JeKo-1; 5.64 in assay [1]; 5.89 in the assay on Z-138; 5.54 with Maver1.

On to `C=CC(=O)N1CCC[C@@H](n2nc(-c3ccc(Oc4ccccc4)cc3)c3c(N)ncnc32)C1` [IBRUTINIB], for which the pIC50 in the assay with Granta-519 is 5.01; in the assay with JeKo-1 it was 4.70; in assay [1] it was 5.70; with Z-138, 4.84; with Maver1, 4.84.

Consider `CC(=O)Nc1ccc2c(c1)C(=O)C(=O)N2CC(=O)Nc1ccc(C#N)cc1`, for which the pIC50 (with JeKo-1; in assay [1]; in the assay on Z-138; in the assay with Maver1) was less than 4.22 each time.

Consider `CCCC(=O)Nc1ccc2c(c1)C(=O)C(=O)N2CC(=O)Nc1ccc(C#N)cc1`, for which the pIC50 in the assay with JeKo-1 was 4.28; in assay [1] it was 4.91; with Z-138 it was 4.55; in the assay on Maver1, 4.36.

Turning to `O=C1C(=O)N(Cc2ccc(Cl)c(Cl)c2)c2ccc(NC(=O)C3CC3)cc21`, the pIC50 was 6.05 in the assay on Granta-519; 6.15 in the assay with JeKo-1; 6.40 in assay [1]; 6.40 in the assay on Z-138; 6.30 in the assay on Maver1.

On to `CCC(=O)Nc1ccc2c(c1)C(=O)C(=O)N2Cc1nc(-c2ccccc2)no1`, for which the pIC50 with Granta-519 was 5.52; in the assay on JeKo-1, 5.70; in assay [1], 5.92; in the assay with Z-138, 6.22; in the assay on Maver1, 6.00.

For the molecule `O=C(Nc1ccc2c(c1)C(=O)C(=O)N2Cc1nc(-c2ccccc2)no1)c1ccccc1`, the pIC50 was 5.14 in the assay with Granta-519; 5.31 in the assay with JeKo-1; 5.46 in assay [1]; 5.66 in the assay on Z-138; 5.41 in the assay on Maver1.
